Source: ChEMBL document CHEMBL4765357, “Development of small-molecule inhibitors of fatty acyl-AMP and fatty acyl-CoA ligases in Mycobacterium tuberculosis” (Eur J Med Chem, 2020)
In brackets after ≈: the same amount, converted by molar mass.

Assays:
[1] = test system: Mycobacterium tuberculosis; assay: Antimycobacterial activity against Mycobacterium tuberculosis H37Rv ATCC 27294 assessed as inhibition of bacterial growth under GAST medium condition after 7 to 14 days by broth microdilution method; assay type: functional; details: time 7-14 day
Summary of the method: (§1)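 Mtb H37Rv ATCC 27294 by broth microdilution in GAST or 7H9 base with 5 g/L BSA fraction V, 0.8 g/L NaCl and 0.05% tyloxapol. Carbon source was 20 mM glycerol/10 mM glucose or 0.05 mM sodium palmitate. Compounds came from DMSO stocks with DMSO-only controls. Inoculum was 10⁴-10⁵ cells; growth was read at 7 and 14 days. MIC is the concentration giving >99% growth inhibition; runs were in triplicate.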

[2] = biological target: T1, Medium/long-chain-fatty-acid--CoA/3-oxocholest-4-en-26-oate--CoA ligase (Mycobacterium tuberculosis, UniProt P9WQ51); assay: Inhibition of Mycobacterium tuberculosis H37Rv FACL19 Spectra expressed in Escherichia coli BL21(DE3) cells assessed as cleavage of MEsG by spectroscopic analysis; details: read-out: Ki(app)
T1 sequence (P9WQ51 whole entry): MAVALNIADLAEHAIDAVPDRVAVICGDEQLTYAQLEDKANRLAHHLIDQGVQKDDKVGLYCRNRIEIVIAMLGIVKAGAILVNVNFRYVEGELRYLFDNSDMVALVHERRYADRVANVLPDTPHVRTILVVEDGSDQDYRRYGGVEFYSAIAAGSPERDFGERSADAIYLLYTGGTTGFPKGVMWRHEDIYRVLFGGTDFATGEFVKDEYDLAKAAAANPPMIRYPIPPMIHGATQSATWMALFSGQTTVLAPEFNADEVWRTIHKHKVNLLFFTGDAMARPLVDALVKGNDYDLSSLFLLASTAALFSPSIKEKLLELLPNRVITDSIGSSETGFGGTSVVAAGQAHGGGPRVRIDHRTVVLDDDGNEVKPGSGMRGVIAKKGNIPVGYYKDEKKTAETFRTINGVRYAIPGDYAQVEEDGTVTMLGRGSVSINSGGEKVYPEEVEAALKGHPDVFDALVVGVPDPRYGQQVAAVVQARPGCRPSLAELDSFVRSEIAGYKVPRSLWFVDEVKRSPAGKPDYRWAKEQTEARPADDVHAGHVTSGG
Summary of the method: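 FACL19 (0.167 μM) with 250 μM dodecanoic acid in a coupled MesG assay with pyrophosphatase and nucleoside phosphorylase. Buffer was 50 mM Tris·HCl pH 8.0 with 2.5 mM ATP, 5 mM MgCl₂, 0.5 mM DTT and 150 mM hydroxylamine. Apparent Ki came from a Morrison tight-binding fit.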

[3] = biological target: T2, Long-chain-fatty-acid--AMP ligase FadD28 (Mycobacterium tuberculosis, UniProt P9WQ59); assay: Inhibition of Mycobacterium tuberculosis H37Rv FAAL28 Spectra expressed in Escherichia coli BL21(DE3) cells assessed as cleavage of MEsG by spectroscopic analysis; details: read-out: Ki(app)
T2 sequence (P9WQ59 whole entry): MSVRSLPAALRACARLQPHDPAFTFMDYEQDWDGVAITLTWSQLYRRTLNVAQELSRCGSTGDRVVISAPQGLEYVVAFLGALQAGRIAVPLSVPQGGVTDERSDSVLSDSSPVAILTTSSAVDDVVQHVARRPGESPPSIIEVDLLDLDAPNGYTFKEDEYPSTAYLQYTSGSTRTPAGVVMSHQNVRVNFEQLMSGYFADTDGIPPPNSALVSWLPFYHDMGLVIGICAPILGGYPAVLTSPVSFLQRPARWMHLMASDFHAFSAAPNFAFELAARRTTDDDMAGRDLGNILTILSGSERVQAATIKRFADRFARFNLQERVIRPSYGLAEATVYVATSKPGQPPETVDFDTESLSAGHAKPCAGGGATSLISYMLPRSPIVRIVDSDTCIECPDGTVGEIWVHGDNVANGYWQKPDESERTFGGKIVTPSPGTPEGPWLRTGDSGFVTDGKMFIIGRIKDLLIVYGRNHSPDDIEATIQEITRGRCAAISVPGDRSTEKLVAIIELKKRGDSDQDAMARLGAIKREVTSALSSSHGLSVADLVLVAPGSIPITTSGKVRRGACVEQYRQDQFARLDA
Summary of the method: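 Coupled continuous assay with pyrophosphatase (0.04 U) and nucleoside phosphorylase (0.1 U), using 0.45 μM FAAL28 and 33 μM tetradecanoic acid. Buffer was 50 mM Tris·HCl pH 8.0 with 2.5 mM ATP, 5 mM MgCl₂, 0.5 mM DTT, 150 mM hydroxylamine and 0.2 mM MesG. Apparent Ki came from a Morrison equation fit.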

[4] = test system: Mycobacterium tuberculosis; assay: Antimycobacterial activity against Mycobacterium tuberculosis H37Rv ATCC 27294 assessed as inhibition of bacterial growth under 7H9 medium condition after 7 to 14 days by broth microdilution method; assay type: functional; details: time 7-14 day; summary of the method: as §1
[5] = test system: Mycobacterium tuberculosis; assay: Antimycobacterial activity against Mycobacterium tuberculosis H37Rv ATCC 27294 assessed as inhibition of bacterial growth under 7H9 medium condition after 7 to 14 days in presence of palmitate by broth microdilution method; assay type: functional; details: time 7-14 day; summary of the method: as §1
Vero = assay: Cytotoxicity against African green monkey Vero cells assessed as reduction in cell viability after 72 hrs by MTT assay; assay type: cell-based; details: Chlorocebus sabaeus
Summary of the method: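 Vero cells were seeded at (2.5–5.0) × 10⁴ per well in MEM with 5% FBS and penicillin/streptomycin. Compounds were added from 20 mM DMSO stocks to a final 100 μM. Controls were 0.5% and 50% DMSO, all in triplicate. After 72 h at 37 °C in 5% CO₂, cells got 1 mg/mL MTT for 3 h. Formazan was dissolved in isopropanol and read at 570/650 nm, with viability expressed relative to DMSO control.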

Row | SMILES | MIC [1] [µM] | Ki [2] [µM] | Ki [3] [µM] | MIC [4] [µM] | MIC [5] [µM] | IC50 (Vero) [µM]
1 | Nc1ncnc2c1ncn2[C@@H]1O[C@H](CNS(=O)(=O)NC(=O)CCCCCCCCCCOc2ccccc2)[C@@H](O)[C@H]1O | 1.56 (≈ 0.945 µg/mL) | > 100 | 3.1 |  |  | 
2 | Nc1ncnc2c1ncn2[C@@H]1O[C@H](COS(=O)(=O)NC(=O)CCCCCCCCCCCOc2ccccc2)[C@@H](O)[C@H]1O | 12.5 (≈ 7.76 µg/mL) | > 100 | 2.6 |  |  | 
3 | CCCC(=O)NS(=O)(=O)OC[C@H]1O[C@@H](n2cnc3c(N)ncnc32)[C@H](O)[C@@H]1O | > 100 | > 100 | > 100 | > 100 | > 100 | 81.4
4 | CCCCCCCCC/C=C/C(=O)NS(=O)(=O)OC[C@H]1O[C@@H](n2cnc3c(N)ncnc32)[C@H](O)[C@@H]1O | 100 (≈ 52.7 µg/mL) | > 100 | > 100 | > 100 | > 100 | 10.4
5 | CCCCCCCC(=O)NS(=O)(=O)OC[C@H]1O[C@@H](n2cnc3c(N)ncnc32)[C@H](O)[C@@H]1O | 12.5 (≈ 5.91 µg/mL) | > 100 | > 100 | 100 (≈ 47.3 µg/mL) | > 100 | 6
6 | Nc1ncnc2c1ncn2[C@@H]1O[C@H](COS(=O)(=O)NC(=O)CCCCCCCCCCOc2ccc(Cl)cc2)[C@@H](O)[C@H]1O | 6.25 (≈ 4.01 µg/mL) | 13.7 | 2.2 |  |  | 
7 | Nc1ncnc2c1ncn2[C@@H]1O[C@H](COS(=O)(=O)NCCCCCCCCCCCOc2ccccc2)[C@@H](O)[C@H]1O | > 50 | > 100 | > 100 |  |  | 
8 | Nc1ncnc2c1ncn2[C@@H]1O[C@H](COS(=O)(=O)NC(=O)CCCCCCCCCCO)[C@@H](O)[C@H]1O | 6.25 (≈ 3.32 µg/mL) | > 100 | 92.7 | 100 (≈ 53.1 µg/mL) | 100 | 42.7
9 | CCCCCCCCCCCCCCCC(=O)NS(=O)(=O)OC[C@H]1O[C@@H](n2cnc3c(N)ncnc32)[C@H](O)[C@@H]1O | 6.25 (≈ 3.65 µg/mL) |  | 1 | 100 (≈ 58.5 µg/mL) | > 100 | 0.3
10 | Nc1ncnc2c1ncn2[C@@H]1O[C@H](COS(=O)(=O)NC(=O)CCCCCCCCCCOc2ccc(Br)cc2)[C@@H](O)[C@H]1O | > 50 | 10.4 | 4 |  |  | 
11 | C=CCCCCCCCCC(=O)NS(=O)(=O)OC[C@H]1O[C@@H](n2cnc3c(N)ncnc32)[C@H](O)[C@@H]1O | 0.39 (≈ 0.2 µg/mL) | > 100 | > 100 | 25 (≈ 12.8 µg/mL) | 25 | 11.6
12 | CCCCCC/C=C/CCCC(=O)NS(=O)(=O)OC[C@H]1O[C@@H](n2cnc3c(N)ncnc32)[C@H](O)[C@@H]1O | 100 (≈ 52.7 µg/mL) | > 100 | > 100 | > 100 | > 100 | 16.8
13 | CCCCCCCCCOCC(=O)NS(=O)(=O)OC[C@H]1O[C@@H](n2cnc3c(N)ncnc32)[C@H](O)[C@@H]1O | 0.098 (≈ 0.052 µg/mL) | > 100 | > 100 | 25 (≈ 13.3 µg/mL) | 25 | 8.7
14 | Nc1ncnc2c1ncn2[C@@H]1O[C@H](COS(=O)(=O)NC(=O)CCCCCCCCCCOc2ccccc2C(F)(F)F)[C@@H](O)[C@H]1O | > 50 | 28.5 | 1.3 |  |  | 
15 | Nc1ncnc2c1ncn2[C@@H]1O[C@H](COS(=O)(=O)NC(=O)CCCCCCCCCCOc2cccc(Cl)c2)[C@@H](O)[C@H]1O | 25 (≈ 16 µg/mL) | 26.4 | 0.5 |  |  | 
16 | Nc1ncnc2c1ncn2[C@@H]1O[C@H](COS(=O)(=O)NC(=O)CCCCCCCCCCNc2ccccc2)[C@@H](O)[C@H]1O | 12.5 (≈ 7.57 µg/mL) | 63.4 | 7.3 |  |  | 

Row | SMILES | MIC [1] [µM] | Ki [2] [µM] | Ki [3] [µM] | MIC [4] [µM] | MIC [5] [µM] | IC50 (Vero) [µM]
17 | Nc1ncnc2c1ncn2[C@@H]1O[C@H](COS(=O)(=O)NC(=O)CCCCCCCCCCOc2ccc(F)cc2)[C@@H](O)[C@H]1O | 12.5 (≈ 7.81 µg/mL) | 11.4 | 0.3 |  |  | 
18 | COc1cccc(OCCCCCCCCCCC(=O)NS(=O)(=O)OC[C@H]2O[C@@H](n3cnc4c(N)ncnc43)[C@H](O)[C@@H]2O)c1 | 25 (≈ 15.9 µg/mL) | > 100 | 1.7 |  |  | 
19 | Nc1ncnc2c1ncn2[C@@H]1O[C@H](COS(=O)(=O)NC(=O)CCCCCCCCCCOc2cccc(C(F)(F)F)c2)[C@@H](O)[C@H]1O | 25 (≈ 16.9 µg/mL) | 13.5 | 4.4 |  |  | 
20 | Nc1ncnc2c1ncn2[C@@H]1O[C@H](COS(=O)(=O)NC(=O)CCCCCCCCCCOc2cccc(F)c2)[C@@H](O)[C@H]1O | 25 (≈ 15.6 µg/mL) | 7.3 | 1.6 |  |  | 
21 | COc1ccc(OCCCCCCCCCCC(=O)NS(=O)(=O)OC[C@H]2O[C@@H](n3cnc4c(N)ncnc43)[C@H](O)[C@@H]2O)cc1 | > 50 | > 100 | 6.6 |  |  | 
22 | Nc1ncnc2c1ncn2[C@@H]1O[C@H](COS(=O)(=O)NC(=O)CCCCCCCCCCOc2ccccc2F)[C@@H](O)[C@H]1O | > 50 | > 100 | 1.5 |  |  | 
23 | Nc1ncnc2c1ncn2[C@@H]1O[C@H](COS(=O)(=O)NC(=O)CCCCCCCCCCOc2ccc(C(F)(F)F)cc2)[C@@H](O)[C@H]1O | 25 (≈ 16.9 µg/mL) | 34.4 | 15.6 |  |  | 
24 | Nc1ncnc2c1ncn2[C@@H]1O[C@H](CNS(=O)(=O)OCCCCCCCCCCCOc2ccccc2)[C@@H](O)[C@H]1O | > 50 | > 100 | > 100 |  |  | 
25 | COc1ccccc1OCCCCCCCCCCC(=O)NS(=O)(=O)OC[C@H]1O[C@@H](n2cnc3c(N)ncnc32)[C@H](O)[C@@H]1O | > 50 | > 100 | > 100 |  |  | 
26 | CCCCCCCCCCCCCCCCCCCC(=O)NS(=O)(=O)OC[C@H]1O[C@@H](n2cnc3c(N)ncnc32)[C@H](O)[C@@H]1O | > 100 |  |  | > 100 | > 100 | 0.1
27 | Nc1ncnc2c1ncn2[C@@H]1O[C@H](COS(=O)(=O)NC(=O)CCCCCCCCCCSc2ccccc2)[C@@H](O)[C@H]1O | > 50 | 41.6 | 6.3 |  |  | 
28 | Nc1ncnc2c1ncn2[C@@H]1O[C@H](COS(=O)(=O)NC(=O)CCCCCCCCCCOc2ccc3ccccc3c2)[C@@H](O)[C@H]1O | > 50 | 20.4 | 1.88 |  |  | 
29 | Nc1ncnc2c1ncn2[C@@H]1O[C@H](COS(=O)(=O)NC(=O)CCCCCCCCCCOc2ccccc2Cl)[C@@H](O)[C@H]1O | > 50 | > 100 | 3.6 |  |  | 
30 | Nc1ncnc2c1ncn2[C@@H]1O[C@H](COS(=O)(=O)NC(=O)CCCCCCCCCCOc2cccc3ccccc23)[C@@H](O)[C@H]1O | > 50 | 9.64 | 25.2 |  |  | 
31 | Nc1ncnc2c1ncn2[C@@H]1O[C@H](COS(=O)(=O)NC(=O)CCCCCCCCCOc2ccccc2)[C@@H](O)[C@H]1O | 50 (≈ 29.6 µg/mL) | > 100 | 6.7 |  |  | 
